# Source: ChEMBL document CHEMBL1151962, “Identification of N,1,4,4-tetramethyl-8-{[4-(4-methylpiperazin-1-yl)phenyl]amino}-4,5-dihydro-1H-pyrazolo[4,3-h]quinazoline-3-carboxamide (PHA-848125), a potent, orally available cyclin dependent kinase inhibitor” (J Med Chem, 2009)
# Calls of active or inactive are those of the source. The rule behind the calls is not given here.
# Tests used:
# [1] = Inhibition of NIM
# [2] = target: Vascular endothelial growth factor receptor 2 (Homo sapiens, UniProt P35968); assay: Inhibition of VEGFR2
# [3] = Solubility at pH 7; format: physicochemical; settings: buffer
# [4] = target: Mitogen-activated protein kinase 1 (Homo sapiens, UniProt P28482); assay: Inhibition of ERK2
# A2780 [5] = assay: Inhibition of DNA synthesis in human A2780 cells assessed as decrease in […] incorporation at 1 uM after 24 hrs by flow cytometry; format: functional; set-up: scale not given: the % may be the effect or the level left
# Procedure, shortened: (§1)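 A2780 cells (ECACC) were seeded at 25 000 cells/cm² in RPMI 1640 pH 7.4 with 10% FBS, 2 mM L-glutamine and penicillin-streptomycin, at 37 °C and 5% CO2. After 24 h, cells were exposed to 1 μM compound for 24 h. Floating and trypsin/EDTA-detached cells were pooled and PBS-washed. Samples were split for flow cytometry and BrdU incorporation. Results are expressed versus untreated control cells.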
# [6] = Inhibition of SULU1
# [7] = target: MAP kinase-activated protein kinase 2 (Homo sapiens, UniProt P49137); assay: Inhibition of MAPKAPK2
# [8] = target: 3-phosphoinositide-dependent protein kinase 1 (Homo sapiens, UniProt O15530); assay: Inhibition of PDK1
# [9] = target: Mitogen-activated protein kinase 14 (Homo sapiens, UniProt Q16539); assay: Inhibition of P38alpha
# [10] = target: Proto-oncogene tyrosine-protein kinase receptor Ret (Homo sapiens, UniProt P07949); assay: Inhibition of RET
# A2780 [11] = assay: Effect on cell cycle progression in human A2780 cells assessed as decrease in accumulation at S phase at 1 uM after 24 hrs by flow cytometry; format: functional; set-up: scale not given: the % may be the effect or the level left; procedure, shortened: as §1
# [12] = target: Vascular endothelial growth factor receptor 3 (Homo sapiens, UniProt P35916); assay: Inhibition of VEGFR3
# [13] = target: Glycogen synthase kinase-3 beta (Homo sapiens, UniProt P49841); assay: Inhibition of GSK3-beta
# [14] = target: Cell division cycle 7-related protein kinase (Homo sapiens, UniProt O00311); assay: Inhibition of CDC7
# [15] = target: Serine/threonine-protein kinase PLK1 (Homo sapiens, UniProt P53350); assay: Inhibition of PLK1
# [16] = target: Inhibitor of nuclear factor kappa-B kinase subunit beta (Homo sapiens, UniProt O14920); assay: Inhibition of IKK2
# [17] = target: Tyrosine-protein kinase ZAP-70 (Homo sapiens, UniProt P43403); assay: Inhibition of ZAP-70
# A2780 [18] = assay: Effect on cell cycle progression in human A2780 cells assessed as increase in accumulation at […] phase at 1 uM after 24 hrs by flow cytometry; format: functional; procedure, shortened: as §1
# [19] = target: Mast/stem cell growth factor receptor Kit (Homo sapiens, UniProt P10721); assay: Inhibition of C-KIT
# A2780 [20] = assay: Effect on cell cycle progression in human A2780 cells assessed as decrease in accumulation at G2/M phase at 1 uM after 24 hrs by flow cytometry; format: functional; set-up: scale not given: the % may be the effect or the level left; procedure, shortened: as §1
# [21] = Inhibition of CK2
# [22] = target: cAMP-dependent protein kinase catalytic subunit alpha (Homo sapiens, UniProt P17612); assay: Inhibition of PKAalpha
# [23] = target: STE20-like serine/threonine-protein kinase (Homo sapiens, UniProt Q9H2G2); assay: Inhibition of STLK2
# A2780 [24] = assay: Antiproliferative activity against human A2780 cells after 72 hrs by cell Titer_Glo assay; format: functional, cell-based; settings: A2780, 72 h
# Procedure, shortened: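 A2780 cells were seeded at 10000–30000 cells/cm² in medium with 10% FCS. After 24 h they were treated with serial dilutions of compound, in two replicates. Cell amount was read by Cell Titer Glo 72 h after treatment. IC50 came from sigmoidal fitting.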
# [25] = target: Protein kinase C beta type (Homo sapiens, UniProt P05771); assay: Inhibition of PKCbeta
# Insulin receptor = Insulin receptor (Homo sapiens, UniProt P06213); assay: Inhibition of IR
# [26] = target: Mitogen-activated protein kinase 11 (Homo sapiens, UniProt Q15759); assay: Inhibition of P38beta
# [27] = target: Fibroblast growth factor receptor 1 (Homo sapiens, UniProt P11362); assay: Inhibition of FGFR1
# [28] = target: Serine/threonine-protein kinase Chk1 (Homo sapiens, UniProt O14757); assay: Inhibition of CHK1
# A2780 [29] = assay: Antitumor activity against human A2780 cells xenografted in nude mouse assessed as tumor growth inhibition at 30 mg/kg, po BID for 10 consecutive days; format: functional; set-up: scale not given: the % may be the effect or the level left
# Procedure, shortened: (§2)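 A2780 human ovarian xenografts were grown in nude mice. Compound was given orally at 20, 30 or 40 mg/kg twice daily for 10 consecutive days. The read-out was tumor growth inhibition.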
# [30] = target: RAC-alpha serine/threonine-protein kinase (Homo sapiens, UniProt P31749); assay: Inhibition of AKT1
# [31] = target: Inhibitor of nuclear factor kappa-B kinase subunit epsilon (Homo sapiens, UniProt Q14164); assay: Inhibition of IKKi
# A2780 [32] = assay: Antitumor activity against human A2780 cells xenografted in nude mouse assessed as tumor growth inhibition at 20 mg/kg, po BID for 10 consecutive days; format: functional; set-up: scale not given: the % may be the effect or the level left; procedure, shortened: as §2
# Aurora kinase A = target: T1, Aurora kinase A (Homo sapiens, UniProt O14965); assay: Inhibition of Aurora A
# T1 sequence (O14965 whole entry): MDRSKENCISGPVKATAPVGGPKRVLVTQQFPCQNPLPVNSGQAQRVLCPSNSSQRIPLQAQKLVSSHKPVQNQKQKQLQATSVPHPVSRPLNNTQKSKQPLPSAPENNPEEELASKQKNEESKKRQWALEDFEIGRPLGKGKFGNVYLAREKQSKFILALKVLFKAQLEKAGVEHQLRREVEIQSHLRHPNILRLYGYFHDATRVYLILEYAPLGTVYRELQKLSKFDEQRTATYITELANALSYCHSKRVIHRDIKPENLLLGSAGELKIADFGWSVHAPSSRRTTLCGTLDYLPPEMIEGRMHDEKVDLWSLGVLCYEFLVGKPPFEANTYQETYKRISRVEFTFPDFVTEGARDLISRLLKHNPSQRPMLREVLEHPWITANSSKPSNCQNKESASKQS
# [33] = target: Serine/threonine-protein kinase Nek6 (Homo sapiens, UniProt Q9HC98); assay: Inhibition of NEK6
# A2780 [34] = assay: Antitumor activity against human A2780 cells xenografted in nude mouse assessed as tumor growth inhibition at 40 mg/kg, po BID for 10 consecutive days; format: functional; set-up: scale not given: the % may be the effect or the level left; procedure, shortened: as §2
# [35] = target: Cyclin-dependent kinase 1/cyclin B1 (Homo sapiens, UniProt P06493); assay: Inhibition of CDK1/Cyclin B
# Procedure, shortened: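 Biochemical kinase-panel assay against the CDK1/cyclin B complex; IC50 in μM, reported as the mean of two or more experiments.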
# [36] = Inhibition of PDGFR
# [37] = target: Serine/threonine-protein kinase PAK 4 (Homo sapiens, UniProt O96013); assay: Inhibition of PAK4
# Aurora kinase B = Aurora kinase B (Homo sapiens, UniProt Q96GD4); assay: Inhibition of Aurora B
# [38] = target: Insulin-like growth factor 1 receptor (Homo sapiens, UniProt P08069); assay: Inhibition of IGF1R
# [39] = target: Tyrosine-protein kinase Lyn (Homo sapiens, UniProt P07948); assay: Inhibition of LYN
# [40] = target: T2, Cyclin-dependent kinase 2 (Homo sapiens, UniProt P24941); assay: Inhibition of CDK2 in human A2780 cells assessed as reduction of hyperphosphorylated form of retinoblastoma protein at 3 uM relative to control; format: cell-based
# Procedure, shortened: (§3)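 A2780 human ovarian carcinoma cells (ECACC) were seeded at 25 000 cells/cm2 in RPMI 1640 pH 7.4 with 10% FBS and 2 mM L-glutamine, at 37 °C in 5% CO2. They were exposed 24 h later to 1 or 3 µM. Floating and adherent cells were harvested with trypsin/EDTA. Extracts were immunoblotted for hyper- and hypophosphorylated pRb and compared with untreated cells.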
# [41] = target: T2, Cyclin-dependent kinase 2; assay: Inhibition of CDK2 in human A2780 cells assessed as accumulation of hypophosphorylated form of retinoblastoma protein at 1 uM relative to control; format: cell-based; procedure, shortened: as §3
# [42] = target: T2, Cyclin-dependent kinase 2; assay: Inhibition of CDK2 in human A2780 cells assessed as accumulation of hypophosphorylated form of retinoblastoma protein at 3 uM relative to control; format: cell-based; procedure, shortened: as §3
# [43] = target: T2, Cyclin-dependent kinase 2; assay: Inhibition of CDK2 in human A2780 cells assessed as reduction of hyperphosphorylated form of retinoblastoma protein at 1 uM relative to control; format: cell-based; procedure, shortened: as §3
# Sequence of 3-phosphoinositide-dependent protein kinase 1 (O15530 whole entry): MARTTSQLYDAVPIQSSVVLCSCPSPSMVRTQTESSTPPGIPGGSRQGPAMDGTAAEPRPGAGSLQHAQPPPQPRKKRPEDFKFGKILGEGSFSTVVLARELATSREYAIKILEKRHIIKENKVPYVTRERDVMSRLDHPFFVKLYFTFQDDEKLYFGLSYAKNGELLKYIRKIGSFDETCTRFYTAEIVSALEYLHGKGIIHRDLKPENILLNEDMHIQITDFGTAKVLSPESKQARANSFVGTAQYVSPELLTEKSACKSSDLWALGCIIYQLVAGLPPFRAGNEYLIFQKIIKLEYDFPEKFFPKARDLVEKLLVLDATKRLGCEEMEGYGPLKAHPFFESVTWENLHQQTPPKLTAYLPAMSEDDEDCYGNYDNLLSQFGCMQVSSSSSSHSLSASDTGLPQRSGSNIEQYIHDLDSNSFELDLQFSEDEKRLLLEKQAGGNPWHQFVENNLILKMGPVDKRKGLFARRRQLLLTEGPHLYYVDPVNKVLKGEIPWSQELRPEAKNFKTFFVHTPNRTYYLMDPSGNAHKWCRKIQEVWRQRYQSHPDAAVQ
# Sequence of Cyclin-dependent kinase 1/cyclin B1 (P06493 whole entry): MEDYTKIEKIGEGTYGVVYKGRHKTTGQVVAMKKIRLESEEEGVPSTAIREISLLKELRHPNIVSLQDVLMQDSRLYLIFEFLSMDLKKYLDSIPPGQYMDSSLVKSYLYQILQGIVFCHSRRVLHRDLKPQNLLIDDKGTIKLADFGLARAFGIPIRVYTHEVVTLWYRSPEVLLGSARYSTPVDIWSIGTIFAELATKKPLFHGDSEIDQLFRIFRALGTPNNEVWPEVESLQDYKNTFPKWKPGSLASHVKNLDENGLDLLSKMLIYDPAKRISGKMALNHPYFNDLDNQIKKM
# Sequence of Cyclin-dependent kinase 1/cyclin B1 (P14635 whole entry, further chain): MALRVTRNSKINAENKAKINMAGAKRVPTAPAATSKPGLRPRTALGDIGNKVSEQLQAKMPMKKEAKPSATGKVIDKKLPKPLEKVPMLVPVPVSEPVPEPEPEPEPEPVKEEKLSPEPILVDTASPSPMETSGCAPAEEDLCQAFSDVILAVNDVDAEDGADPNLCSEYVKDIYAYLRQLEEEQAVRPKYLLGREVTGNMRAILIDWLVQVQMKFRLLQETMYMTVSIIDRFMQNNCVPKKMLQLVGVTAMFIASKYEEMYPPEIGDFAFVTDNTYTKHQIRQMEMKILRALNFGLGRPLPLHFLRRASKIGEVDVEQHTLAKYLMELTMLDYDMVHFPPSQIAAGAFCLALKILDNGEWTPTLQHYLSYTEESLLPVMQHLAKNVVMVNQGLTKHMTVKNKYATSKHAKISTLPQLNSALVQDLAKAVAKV
# Sequence of Serine/threonine-protein kinase PAK 4 (O96013 whole entry): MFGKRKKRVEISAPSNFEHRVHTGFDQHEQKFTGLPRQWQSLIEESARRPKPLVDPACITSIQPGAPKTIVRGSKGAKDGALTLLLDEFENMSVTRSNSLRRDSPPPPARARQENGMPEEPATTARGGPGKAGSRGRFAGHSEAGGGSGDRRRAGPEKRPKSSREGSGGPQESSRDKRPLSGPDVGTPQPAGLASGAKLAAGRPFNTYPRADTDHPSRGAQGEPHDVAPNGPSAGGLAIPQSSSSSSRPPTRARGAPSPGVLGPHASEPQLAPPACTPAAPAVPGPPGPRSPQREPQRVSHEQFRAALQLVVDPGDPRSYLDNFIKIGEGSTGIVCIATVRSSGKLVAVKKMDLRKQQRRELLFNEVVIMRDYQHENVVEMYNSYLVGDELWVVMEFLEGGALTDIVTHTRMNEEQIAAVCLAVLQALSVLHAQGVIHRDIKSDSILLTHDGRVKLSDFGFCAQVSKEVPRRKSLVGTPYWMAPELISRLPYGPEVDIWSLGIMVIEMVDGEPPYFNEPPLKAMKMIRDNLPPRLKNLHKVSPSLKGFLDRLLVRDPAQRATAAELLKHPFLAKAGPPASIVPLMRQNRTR
# Sequence of Tyrosine-protein kinase Lyn (P07948 whole entry): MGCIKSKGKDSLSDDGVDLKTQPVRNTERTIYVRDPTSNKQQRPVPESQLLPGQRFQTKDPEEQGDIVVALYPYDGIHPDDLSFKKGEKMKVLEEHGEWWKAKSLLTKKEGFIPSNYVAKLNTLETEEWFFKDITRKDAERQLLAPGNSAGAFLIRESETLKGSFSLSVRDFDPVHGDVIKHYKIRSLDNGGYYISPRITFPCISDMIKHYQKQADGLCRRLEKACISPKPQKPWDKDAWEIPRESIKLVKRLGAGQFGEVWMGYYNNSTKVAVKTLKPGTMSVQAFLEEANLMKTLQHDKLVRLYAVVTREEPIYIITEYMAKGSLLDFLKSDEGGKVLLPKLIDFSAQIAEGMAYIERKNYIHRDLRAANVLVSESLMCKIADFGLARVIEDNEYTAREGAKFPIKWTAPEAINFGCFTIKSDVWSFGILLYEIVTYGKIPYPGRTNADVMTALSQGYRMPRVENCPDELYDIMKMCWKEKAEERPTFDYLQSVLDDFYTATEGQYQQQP
# Sequence of Mitogen-activated protein kinase 14 (Q16539 whole entry): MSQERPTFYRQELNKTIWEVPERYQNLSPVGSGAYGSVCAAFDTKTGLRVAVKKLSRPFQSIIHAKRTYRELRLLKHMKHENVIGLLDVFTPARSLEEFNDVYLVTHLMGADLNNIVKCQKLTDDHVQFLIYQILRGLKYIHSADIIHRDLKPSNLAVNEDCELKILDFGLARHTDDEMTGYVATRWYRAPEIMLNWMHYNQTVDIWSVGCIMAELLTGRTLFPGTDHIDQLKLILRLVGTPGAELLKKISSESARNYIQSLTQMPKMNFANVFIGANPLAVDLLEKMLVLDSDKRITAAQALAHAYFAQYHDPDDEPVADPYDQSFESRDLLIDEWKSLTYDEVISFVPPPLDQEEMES
# Sequence of Proto-oncogene tyrosine-protein kinase receptor Ret (P07949 whole entry): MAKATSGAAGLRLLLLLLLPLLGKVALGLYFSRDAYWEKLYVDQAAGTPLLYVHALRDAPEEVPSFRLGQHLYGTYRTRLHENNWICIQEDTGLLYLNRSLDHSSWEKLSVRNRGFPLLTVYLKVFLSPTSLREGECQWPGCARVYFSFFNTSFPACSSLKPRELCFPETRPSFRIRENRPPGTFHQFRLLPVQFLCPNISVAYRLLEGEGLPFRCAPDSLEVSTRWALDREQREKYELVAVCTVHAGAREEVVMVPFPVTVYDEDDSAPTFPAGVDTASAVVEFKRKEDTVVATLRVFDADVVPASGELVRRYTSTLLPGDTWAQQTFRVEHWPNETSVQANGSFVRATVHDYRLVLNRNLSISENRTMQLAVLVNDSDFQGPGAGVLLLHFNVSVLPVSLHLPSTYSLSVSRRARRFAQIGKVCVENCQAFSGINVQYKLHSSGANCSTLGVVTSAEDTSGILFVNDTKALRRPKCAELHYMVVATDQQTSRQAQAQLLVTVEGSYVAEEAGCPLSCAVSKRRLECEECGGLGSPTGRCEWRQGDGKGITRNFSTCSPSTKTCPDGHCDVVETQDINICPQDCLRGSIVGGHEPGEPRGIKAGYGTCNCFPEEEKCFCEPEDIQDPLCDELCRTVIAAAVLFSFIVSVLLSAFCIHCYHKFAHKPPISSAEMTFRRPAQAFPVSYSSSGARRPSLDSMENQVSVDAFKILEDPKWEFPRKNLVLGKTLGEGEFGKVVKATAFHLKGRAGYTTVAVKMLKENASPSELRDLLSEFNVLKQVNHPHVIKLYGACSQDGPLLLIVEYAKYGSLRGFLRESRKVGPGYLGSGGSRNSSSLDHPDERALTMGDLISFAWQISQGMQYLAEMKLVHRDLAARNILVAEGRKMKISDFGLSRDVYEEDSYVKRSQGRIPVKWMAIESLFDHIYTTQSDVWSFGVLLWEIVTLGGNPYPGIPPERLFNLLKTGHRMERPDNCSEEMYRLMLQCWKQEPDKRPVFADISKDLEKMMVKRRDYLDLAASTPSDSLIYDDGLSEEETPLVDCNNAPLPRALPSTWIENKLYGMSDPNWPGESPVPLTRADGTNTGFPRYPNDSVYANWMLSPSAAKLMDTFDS
# Sequence of Tyrosine-protein kinase ZAP-70 (P43403 whole entry): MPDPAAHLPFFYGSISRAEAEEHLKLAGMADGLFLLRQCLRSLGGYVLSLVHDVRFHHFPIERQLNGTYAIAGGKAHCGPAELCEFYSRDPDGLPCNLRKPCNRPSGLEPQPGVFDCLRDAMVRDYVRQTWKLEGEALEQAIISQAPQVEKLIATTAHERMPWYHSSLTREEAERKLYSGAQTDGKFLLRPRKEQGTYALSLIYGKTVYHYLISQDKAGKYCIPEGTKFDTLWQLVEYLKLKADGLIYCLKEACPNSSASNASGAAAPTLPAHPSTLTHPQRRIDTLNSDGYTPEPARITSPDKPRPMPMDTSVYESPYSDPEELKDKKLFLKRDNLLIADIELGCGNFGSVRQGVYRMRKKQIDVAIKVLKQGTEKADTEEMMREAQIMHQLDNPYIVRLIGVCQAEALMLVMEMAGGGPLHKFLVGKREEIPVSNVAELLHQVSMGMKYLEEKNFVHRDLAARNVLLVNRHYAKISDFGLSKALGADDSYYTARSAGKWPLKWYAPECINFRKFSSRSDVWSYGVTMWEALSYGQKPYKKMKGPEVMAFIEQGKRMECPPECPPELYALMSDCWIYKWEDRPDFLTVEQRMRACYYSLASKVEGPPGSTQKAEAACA
# Sequence of Serine/threonine-protein kinase Nek6 (Q9HC98 whole entry): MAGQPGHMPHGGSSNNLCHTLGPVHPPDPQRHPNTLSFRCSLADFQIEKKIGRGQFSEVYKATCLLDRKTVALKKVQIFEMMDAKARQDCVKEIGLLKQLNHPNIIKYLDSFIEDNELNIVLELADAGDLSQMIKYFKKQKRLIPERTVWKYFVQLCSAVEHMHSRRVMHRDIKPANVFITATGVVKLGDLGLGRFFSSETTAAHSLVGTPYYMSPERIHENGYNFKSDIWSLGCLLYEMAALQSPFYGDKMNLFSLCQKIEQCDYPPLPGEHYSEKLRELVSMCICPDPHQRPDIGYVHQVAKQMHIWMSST
smiles,measurement,setting,value
CNC(=O)c1nn(C)c2c1C(C)(C)Cc1cnc(Nc3ccc(N4CCN(C)CC4)cc3)nc1-2 [MILCICLIB],IC50,[1],1.17 µM
same,IC50,[2],> 10 µM
same,solubility,[3],191 µM
same,IC50,[4],> 10 µM
same,Activity,A2780 [5],75%
same,IC50,[6],2.87 µM
same,IC50,[7],> 10 µM
same,IC50,[8],> 10 µM
same,IC50,[9],> 10 µM
same,IC50,[10],1.93 µM
same,Activity,A2780 [11],68%
same,IC50,[12],0.92 µM
same,IC50,[13],> 10 µM
same,IC50,[14],> 10 µM
same,IC50,[15],> 10 µM
same,IC50,[16],> 10 µM
same,IC50,[17],> 10 µM
same,Activity,A2780 [18],49%
same,IC50,[19],0.668 µM
same,Activity,A2780 [20],40%
same,IC50,[21],> 10 µM
same,IC50,[22],> 10 µM
same,IC50,[23],> 10 µM
same,IC50,A2780 [24],0.2 µM
same,IC50,[25],> 10 µM
same,IC50,Insulin receptor,> 10 µM
same,IC50,[26],> 10 µM
same,IC50,[27],1.21 µM
same,IC50,[28],> 10 µM
same,Activity,A2780 [29],76%
same,IC50,[30],> 10 µM
same,IC50,[31],> 10 µM
same,Activity,A2780 [32],53%
same,IC50,Aurora kinase A,1.05 µM
same,IC50,[33],1.06 µM
same,Activity,A2780 [34],91%
same,IC50,[35],0.398 µM
same,IC50,[36],0.579 µM
same,IC50,[37],> 10 µM
same,IC50,Aurora kinase B,4.17 µM
same,IC50,[38],> 10 µM
same,IC50,[39],> 10 µM
CNC(=O)c1nn(C)c2c1C(C)(C)Cc1cnc(Nc3ccc(N4CCN(C)CC4)cc3)nc1-2,Activity,[40],Active
same,Activity,[41],Active
same,Activity,[42],Active
same,Activity,[43],Active
